Results published in ChEMBL document CHEMBL1165965, “Synthesis and structure-activity relationships of 1,2,3,4-tetrahydropyrido[2,3-b]pyrazines as potent and selective inhibitors of the anaplastic lymphoma kinase” (Bioorg Med Chem, 2010).

Tests used:
[1] = target: Calcium/calmodulin-dependent protein kinase type 1 (Homo sapiens) (UniProt Q14012); experiment: Inhibition of CAMK1 at 1 uM
Procedure, shortened: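 Ambit KINOMEscan screen at a single concentration across a 250–400 kinase panel, recorded as percent inhibition. Selectivity was expressed as S(90), the fraction of kinases inhibited >90%.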

[2] = target: Tyrosine-protein kinase JAK2 (Homo sapiens) (UniProt O60674); experiment: Inhibition of JAK2 JH1 catalytic domain at 1 uM
Procedure, shortened: (§1)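 Single-concentration screen on the Ambit KINOMEscan platform, run against a panel of 250–400 kinases. Per-kinase inhibition was also summarized as S(90), the fraction of kinases inhibited by more than 90%.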

[3] = target: T1, Mitogen-activated protein kinase 13 (Homo sapiens) (UniProt O15264); experiment: Inhibition of p38-delta at 1 uM
T1 sequence (whole entry): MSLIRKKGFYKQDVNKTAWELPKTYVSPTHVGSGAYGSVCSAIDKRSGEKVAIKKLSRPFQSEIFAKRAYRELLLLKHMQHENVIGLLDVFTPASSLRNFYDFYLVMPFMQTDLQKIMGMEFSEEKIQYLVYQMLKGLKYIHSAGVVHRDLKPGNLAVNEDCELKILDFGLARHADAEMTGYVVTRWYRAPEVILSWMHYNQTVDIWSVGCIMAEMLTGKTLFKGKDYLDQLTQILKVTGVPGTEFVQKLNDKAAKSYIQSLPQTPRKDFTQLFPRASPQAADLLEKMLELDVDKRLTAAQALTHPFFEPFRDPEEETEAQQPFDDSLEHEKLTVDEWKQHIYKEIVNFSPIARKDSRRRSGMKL

[4] = target: Wee1-like protein kinase (Homo sapiens) (UniProt P30291); experiment: Inhibition of WEE1 at 1 uM
[5] = target: SRSF protein kinase 1 (Homo sapiens) (UniProt Q96SB4); experiment: Inhibition of SRPK1 at 1 uM
[6] = target: T2, NUAK family SNF1-like kinase 2 (Homo sapiens) (UniProt Q9H093); experiment: Inhibition of SNARK at 1 uM
T2 sequence (whole entry): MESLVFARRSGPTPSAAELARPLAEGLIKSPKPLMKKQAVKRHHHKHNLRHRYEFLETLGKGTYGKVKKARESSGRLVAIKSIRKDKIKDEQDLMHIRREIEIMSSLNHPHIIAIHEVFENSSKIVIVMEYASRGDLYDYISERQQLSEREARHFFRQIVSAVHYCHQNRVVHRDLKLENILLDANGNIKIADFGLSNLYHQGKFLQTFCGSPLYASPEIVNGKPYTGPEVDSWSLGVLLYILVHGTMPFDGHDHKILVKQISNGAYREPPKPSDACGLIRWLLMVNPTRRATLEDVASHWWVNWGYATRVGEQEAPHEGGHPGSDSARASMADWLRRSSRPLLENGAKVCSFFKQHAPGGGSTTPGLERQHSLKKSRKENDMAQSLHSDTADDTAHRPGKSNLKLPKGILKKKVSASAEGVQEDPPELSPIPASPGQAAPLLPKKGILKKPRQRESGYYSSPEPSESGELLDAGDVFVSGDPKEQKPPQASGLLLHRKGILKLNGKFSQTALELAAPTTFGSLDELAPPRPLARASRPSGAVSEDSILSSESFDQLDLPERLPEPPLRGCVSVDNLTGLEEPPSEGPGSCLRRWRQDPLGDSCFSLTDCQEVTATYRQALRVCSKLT

[7] = target: Insulin-like growth factor 1 receptor (Homo sapiens) (UniProt P08069); experiment: Inhibition of IGF1R at 1 uM; procedure, shortened: as §1
[8] = target: Proto-oncogene tyrosine-protein kinase receptor Ret (Homo sapiens) (UniProt P07949); experiment: Inhibition of RET at 1 uM
[9] = target: Non-receptor tyrosine-protein kinase TYK2 (Homo sapiens) (UniProt P29597); experiment: Inhibition of TYK2 JH2 pseudokinase domain at 1 uM
[10] = target: Mitogen-activated protein kinase 3 (Homo sapiens) (UniProt P27361); experiment: Inhibition of ERK1 at 1 uM
Procedure, shortened: (§2)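 Single-concentration screen using Ambit Bioscience KINOMEscan technology across a panel of 250–400 kinases. Per-kinase inhibition from this screen was summarized as S(90), the fraction of kinases inhibited by more than 90%.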

[11] = target: Serine/threonine-protein kinase PLK1 (Homo sapiens) (UniProt P53350); experiment: Inhibition of PLK1 at 1 uM
[12] = tested on: Epidermal growth factor receptor (Homo sapiens), P00533 [G719S]; experiment: Inhibition of EGFR G719S mutant at 1 uM; type: protein assay; procedure, shortened: as §2
[13] = target: ALK tyrosine kinase receptor (Homo sapiens, UniProt Q9UM73); experiment: Inhibition of ALK by time-resolved fluorescence assay
Procedure, shortened: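 Baculovirus-expressed ALK (30 ng/ml) on plates coated with GST–PLC-gamma substrate in TBS. Reaction ran 15 min at 37 °C. Europium-labeled anti-phosphotyrosine antibody was added for 1 h at 37 °C, then enhancement solution for 30 min, and TRF was read. IC50 came from a variable-slope sigmoidal fit of % inhibition vs log concentration.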

Sequence of ALK tyrosine kinase receptor (Q9UM73 whole entry): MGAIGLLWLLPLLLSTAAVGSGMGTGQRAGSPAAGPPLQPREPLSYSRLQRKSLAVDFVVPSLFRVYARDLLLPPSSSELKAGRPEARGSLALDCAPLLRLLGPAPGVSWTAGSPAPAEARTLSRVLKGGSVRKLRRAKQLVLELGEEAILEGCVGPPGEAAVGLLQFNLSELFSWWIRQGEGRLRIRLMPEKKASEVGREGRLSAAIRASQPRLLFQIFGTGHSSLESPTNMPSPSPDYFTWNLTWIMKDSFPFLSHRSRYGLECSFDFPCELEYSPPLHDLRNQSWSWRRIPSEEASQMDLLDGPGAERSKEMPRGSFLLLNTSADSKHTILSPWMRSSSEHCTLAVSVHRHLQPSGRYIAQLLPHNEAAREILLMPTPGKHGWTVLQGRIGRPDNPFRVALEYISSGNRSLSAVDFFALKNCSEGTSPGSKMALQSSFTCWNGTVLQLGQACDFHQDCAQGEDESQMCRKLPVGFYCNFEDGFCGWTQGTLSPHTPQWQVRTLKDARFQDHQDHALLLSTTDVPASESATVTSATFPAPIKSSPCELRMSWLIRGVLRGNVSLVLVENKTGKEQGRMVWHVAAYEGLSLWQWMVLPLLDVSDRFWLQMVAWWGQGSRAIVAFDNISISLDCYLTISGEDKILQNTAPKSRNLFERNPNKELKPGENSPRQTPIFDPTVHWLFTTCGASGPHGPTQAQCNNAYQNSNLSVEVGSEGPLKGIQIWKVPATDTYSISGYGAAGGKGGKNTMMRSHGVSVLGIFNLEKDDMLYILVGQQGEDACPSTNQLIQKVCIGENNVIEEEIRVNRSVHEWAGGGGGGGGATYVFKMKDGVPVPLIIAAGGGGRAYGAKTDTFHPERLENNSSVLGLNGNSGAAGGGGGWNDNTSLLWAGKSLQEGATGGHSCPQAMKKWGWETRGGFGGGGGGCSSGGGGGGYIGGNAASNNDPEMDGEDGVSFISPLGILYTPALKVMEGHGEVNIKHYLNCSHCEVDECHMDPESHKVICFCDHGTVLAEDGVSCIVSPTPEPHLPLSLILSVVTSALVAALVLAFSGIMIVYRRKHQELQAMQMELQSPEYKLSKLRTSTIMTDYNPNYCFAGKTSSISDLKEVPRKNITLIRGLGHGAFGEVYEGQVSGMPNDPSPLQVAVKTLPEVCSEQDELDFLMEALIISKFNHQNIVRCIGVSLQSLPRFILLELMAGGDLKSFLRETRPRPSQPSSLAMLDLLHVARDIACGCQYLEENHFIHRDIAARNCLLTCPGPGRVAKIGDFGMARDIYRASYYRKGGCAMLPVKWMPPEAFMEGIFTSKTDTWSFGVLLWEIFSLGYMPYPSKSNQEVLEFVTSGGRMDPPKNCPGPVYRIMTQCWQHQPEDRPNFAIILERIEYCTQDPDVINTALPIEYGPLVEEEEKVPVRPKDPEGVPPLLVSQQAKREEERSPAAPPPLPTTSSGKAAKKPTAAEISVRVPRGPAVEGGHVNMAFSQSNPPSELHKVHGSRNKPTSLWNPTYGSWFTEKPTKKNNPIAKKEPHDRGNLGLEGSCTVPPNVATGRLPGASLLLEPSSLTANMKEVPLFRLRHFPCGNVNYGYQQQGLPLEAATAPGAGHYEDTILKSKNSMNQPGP
Sequence of Mitogen-activated protein kinase 3 (Homo sapiens) (P27361 whole entry): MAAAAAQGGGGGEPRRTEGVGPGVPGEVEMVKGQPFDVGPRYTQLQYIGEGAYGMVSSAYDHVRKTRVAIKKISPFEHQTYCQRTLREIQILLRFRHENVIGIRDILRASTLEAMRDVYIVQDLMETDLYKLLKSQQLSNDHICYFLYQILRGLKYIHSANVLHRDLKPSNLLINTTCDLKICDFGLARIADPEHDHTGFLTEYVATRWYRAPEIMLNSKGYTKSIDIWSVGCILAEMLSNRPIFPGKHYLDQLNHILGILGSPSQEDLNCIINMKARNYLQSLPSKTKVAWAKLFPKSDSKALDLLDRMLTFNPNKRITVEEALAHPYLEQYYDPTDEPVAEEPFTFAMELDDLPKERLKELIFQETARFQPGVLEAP
Sequence of Tyrosine-protein kinase JAK2 (Homo sapiens) (O60674 whole entry, the tested form may be a part): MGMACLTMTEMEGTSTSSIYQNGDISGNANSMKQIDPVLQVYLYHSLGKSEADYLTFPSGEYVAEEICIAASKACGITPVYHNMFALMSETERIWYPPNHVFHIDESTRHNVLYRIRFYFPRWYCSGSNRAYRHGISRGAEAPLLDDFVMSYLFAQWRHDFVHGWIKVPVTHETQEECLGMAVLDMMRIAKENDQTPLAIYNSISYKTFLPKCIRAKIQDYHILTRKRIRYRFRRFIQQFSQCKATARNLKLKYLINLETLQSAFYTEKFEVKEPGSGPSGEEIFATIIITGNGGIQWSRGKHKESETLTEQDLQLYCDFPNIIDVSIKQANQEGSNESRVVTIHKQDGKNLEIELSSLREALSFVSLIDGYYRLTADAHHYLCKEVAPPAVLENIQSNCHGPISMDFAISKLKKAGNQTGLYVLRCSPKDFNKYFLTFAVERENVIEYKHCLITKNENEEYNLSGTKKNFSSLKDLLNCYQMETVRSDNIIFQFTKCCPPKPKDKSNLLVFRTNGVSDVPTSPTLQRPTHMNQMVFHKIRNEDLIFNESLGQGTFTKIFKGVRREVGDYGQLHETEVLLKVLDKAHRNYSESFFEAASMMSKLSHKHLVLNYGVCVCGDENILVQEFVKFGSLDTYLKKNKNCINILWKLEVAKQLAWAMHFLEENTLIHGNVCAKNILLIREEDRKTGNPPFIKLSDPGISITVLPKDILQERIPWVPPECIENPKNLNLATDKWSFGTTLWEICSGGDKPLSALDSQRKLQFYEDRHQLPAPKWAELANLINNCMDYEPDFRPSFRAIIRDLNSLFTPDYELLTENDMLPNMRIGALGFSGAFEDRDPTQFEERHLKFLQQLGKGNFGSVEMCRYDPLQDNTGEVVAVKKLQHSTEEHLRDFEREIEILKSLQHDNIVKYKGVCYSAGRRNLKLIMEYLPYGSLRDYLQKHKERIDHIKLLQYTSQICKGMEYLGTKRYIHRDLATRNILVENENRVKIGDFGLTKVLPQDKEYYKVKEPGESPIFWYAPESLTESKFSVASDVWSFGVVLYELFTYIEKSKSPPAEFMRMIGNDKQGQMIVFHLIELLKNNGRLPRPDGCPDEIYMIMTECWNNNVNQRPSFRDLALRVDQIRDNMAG
Sequence of Insulin-like growth factor 1 receptor (Homo sapiens) (P08069 31-736 limits assumed): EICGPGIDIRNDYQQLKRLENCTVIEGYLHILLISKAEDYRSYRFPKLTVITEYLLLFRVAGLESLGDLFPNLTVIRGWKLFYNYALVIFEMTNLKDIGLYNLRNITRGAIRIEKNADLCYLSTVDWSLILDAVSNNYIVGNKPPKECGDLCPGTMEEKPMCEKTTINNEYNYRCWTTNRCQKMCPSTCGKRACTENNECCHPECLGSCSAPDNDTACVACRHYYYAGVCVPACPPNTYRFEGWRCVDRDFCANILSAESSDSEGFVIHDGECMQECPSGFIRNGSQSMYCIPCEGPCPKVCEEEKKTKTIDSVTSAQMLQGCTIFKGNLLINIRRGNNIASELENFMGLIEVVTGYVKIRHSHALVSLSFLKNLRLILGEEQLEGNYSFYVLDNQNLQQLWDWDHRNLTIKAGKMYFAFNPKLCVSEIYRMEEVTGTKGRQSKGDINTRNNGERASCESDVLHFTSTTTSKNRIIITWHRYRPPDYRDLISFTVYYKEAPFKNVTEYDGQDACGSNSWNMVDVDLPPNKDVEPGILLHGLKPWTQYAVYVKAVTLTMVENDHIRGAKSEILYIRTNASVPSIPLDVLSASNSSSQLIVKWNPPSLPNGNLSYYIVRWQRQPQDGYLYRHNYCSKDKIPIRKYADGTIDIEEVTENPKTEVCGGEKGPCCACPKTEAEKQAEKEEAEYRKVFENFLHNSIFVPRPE
Sequence of Insulin-like growth factor 1 receptor (Homo sapiens) (P08069 741-1367 limits assumed): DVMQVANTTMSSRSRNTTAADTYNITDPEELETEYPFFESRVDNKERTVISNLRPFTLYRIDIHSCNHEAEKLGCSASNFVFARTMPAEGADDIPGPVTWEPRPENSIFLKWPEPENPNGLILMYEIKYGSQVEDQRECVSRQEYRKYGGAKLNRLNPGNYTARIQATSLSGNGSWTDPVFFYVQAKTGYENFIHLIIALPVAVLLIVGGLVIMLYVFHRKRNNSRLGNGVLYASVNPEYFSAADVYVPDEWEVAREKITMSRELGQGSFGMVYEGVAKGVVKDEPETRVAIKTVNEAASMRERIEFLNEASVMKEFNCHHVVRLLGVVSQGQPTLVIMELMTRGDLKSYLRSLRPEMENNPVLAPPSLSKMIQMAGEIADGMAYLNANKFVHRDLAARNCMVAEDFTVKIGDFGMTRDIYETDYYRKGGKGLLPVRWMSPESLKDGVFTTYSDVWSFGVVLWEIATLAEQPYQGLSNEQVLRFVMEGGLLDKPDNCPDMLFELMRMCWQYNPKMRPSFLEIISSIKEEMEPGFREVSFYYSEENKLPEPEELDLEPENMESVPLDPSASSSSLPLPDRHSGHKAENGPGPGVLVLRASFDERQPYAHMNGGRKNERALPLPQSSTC
Sequence of Calcium/calmodulin-dependent protein kinase type 1 (Homo sapiens) (Q14012 whole entry, looked up): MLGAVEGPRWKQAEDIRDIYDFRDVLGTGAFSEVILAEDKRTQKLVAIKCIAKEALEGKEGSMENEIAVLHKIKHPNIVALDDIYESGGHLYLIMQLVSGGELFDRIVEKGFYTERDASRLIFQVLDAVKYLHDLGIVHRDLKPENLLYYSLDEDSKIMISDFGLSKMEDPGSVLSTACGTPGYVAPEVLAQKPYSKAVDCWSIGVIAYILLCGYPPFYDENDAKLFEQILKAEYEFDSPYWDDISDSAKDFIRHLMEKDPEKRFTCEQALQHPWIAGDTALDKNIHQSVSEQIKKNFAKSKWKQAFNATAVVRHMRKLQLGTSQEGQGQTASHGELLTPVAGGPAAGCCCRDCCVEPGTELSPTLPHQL

Compound	inhibition [1] [%]	inhibition [2] [%]	inhibition [3] [%]	inhibition [4] [%]	inhibition [5] [%]	inhibition [6] [%]	inhibition [7] [%]	inhibition [8] [%]	inhibition [9] [%]	inhibition [10] [%]	inhibition [11] [%]	inhibition [12] [%]	IC50 [13] [nM]
CN1CCN(c2ccc(-c3cnc4c(c3)N(Cc3cc(Cl)ccc3C(F)(F)F)CCN4)cn2)CC1	< 50	94	< 50	< 50	< 50	85	< 50	< 50	< 50	< 50	< 50	< 50	–
O=C(c1ccc(-c2cnc3c(c2)N(Cc2cc(Cl)ccc2C(F)(F)F)CCN3)cc1)N1CCC(N2CCCC2)CC1	< 50	99.5	–	–	< 50	–	< 50	< 50	–	< 50	< 50	< 50	10
FC(F)(F)c1ccc(Cl)cc1CN1CCNc2ncc(-c3ccnc(N4CCNCC4)c3)cc21	< 50	97	< 50	< 50	< 50	93	< 50	77	< 50	< 50	< 50	< 50	10
CC(=O)N1CCN(c2cc(-c3cnc4c(c3)N(Cc3cc(Cl)ccc3C(F)(F)F)CCN4)ccn2)CC1	< 50	96	< 50	< 50	< 50	71	< 50	< 50	< 50	< 50	< 50	< 50	17
CN1CCN(c2ccc(-c3cnc4c(c3)N(Cc3cc(F)ccc3F)CCN4)cn2)CC1	< 50	94.7	< 50	< 50	< 50	90	< 50	< 50	< 50	< 50	< 50	< 50	33
CN1CCN(c2ccc(-c3cnc4c(c3)N(Cc3cc(Cl)ccc3Cl)CCN4)cn2)CC1	< 50	95	< 50	< 50	< 50	81	< 50	< 50	< 50	< 50	< 50	< 50	11

More lines, now with the values ahead:

inhibition [1] [%]	inhibition [2] [%]	inhibition [3] [%]	inhibition [4] [%]	inhibition [5] [%]	inhibition [6] [%]	inhibition [7] [%]	inhibition [8] [%]	inhibition [9] [%]	inhibition [10] [%]	inhibition [11] [%]	inhibition [12] [%]	IC50 [13] [nM]	Compound
< 50	95.1	–	–	< 50	–	< 50	< 50	–	< 50	< 50	< 50	1300	O=C(O)c1ccc(-c2cnc3c(c2)N(Cc2cc(Cl)ccc2C(F)(F)F)CCN3)cc1
< 50	–	–	–	< 50	–	< 50	< 50	–	< 50	< 50	< 50	40	COC1CCN(C(=O)c2ccc(-c3cnc4c(c3)N(Cc3cc(Cl)ccc3C(F)(F)F)CCN4)cc2)CC1
< 50	77	< 50	< 50	< 50	90	< 50	< 50	< 50	< 50	< 50	< 50	–	CN1CCN(c2ccc(-c3cnc4c(c3)N(Cc3c(F)ccc(F)c3Cl)CCN4)cn2)CC1
< 50	96.3	–	–	< 50	–	< 50	< 50	–	< 50	< 50	< 50	121	O=C(c1ccc(-c2cnc3c(c2)N(Cc2cc(Cl)ccc2C(F)(F)F)CCN3)cc1)N1CCCCC1
